Assay outcomes (PubChem BioAssay)
PP1 counter – counter-screen for PP5 inhibitors: inhibitors of human PP1-alpha; P62136; purified PP1alpha, OMFP fluorescence; inhibition, % at 6.7 µM; 0.9% of 320,000 active; AID 2235;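 active = inhibition above the mean inhibition of all tested compounds plus 3 SD, computed separately for each screening campaign, cut at about 15% in these data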
AI-2 QS modul – modulates the Vibrio harveyi AI-2 quorum sensing system | 0.4% of 300,000 active | activity change, % at 7.5 µM | Vibrio harveyi JMH597 AI-2 luminescence/OD600 ratio, 9 h; hits give low values; strain lacks LuxN and CqsS sensors; 0 = neutral-control median; in the data active = activity change below about -75%, passing the limit was not always enough;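 note: luminescence divided by OD600 gain over 9 h not by final OD600 alone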
pCIP destab – lowers stability of the mouse p/CIP coactivator protein; AID 1984; F442A p/CIP-EGFP cells, EGFP fluorescence, 16 h; 0.01% of 290,000 active; decrease of EGFP signal, % at 10 µM;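 active = EGFP signal decrease of at least 30% at 10 µM or well 3 SD below plate mean, unless failing retest; inactive = the rest, including hits failing retest or dose response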
T cruzi repl – T. cruzi replication inhibition. T. cruzi beta-gal in NIH3T3, luminescence, 90 h. 1.4% of 300,000 active. inhibition, % (test concentration not listed). AID 1885;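 active = mean inhibition across valid replicates above about 55%, limit read from the data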;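 note: signal also drops with host cell toxicity which is not excluded here; 0% = plate median of DMSO wells and 100% = zero luminescence signal; higher percent means less beta-gal luminescence so fewer parasites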
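Read-out: Parasite load inhibition, % | Test system: Mouse NIH/3T3 fibroblasts infected with β-gal-expressing T. cruzi Tulahuen C4 | Amount: 5,000 cells/well | Medium: DMEM, 2% fetal bovine serum | Signal: GalScreen β-gal luminescence, detergent lysis, 60 min | Timing: 3 h attach, ≥90 h co-culture | Also added: Tulahuen C4 trypomastigotes, 5000/well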
UBC13 inh – blocks human UBC13 polyubiquitin chain formation; TR-FRET; inhibition, % at 20 µM; AID 485273; P61088; 0.47% of 330,000 active; in the data active = inhibition above about 45%, passing the limit was not always enough
* marks the source's active call; other numbers are inactive results; · = not tested or not shown. The list is not random: actives were taken first. Their share in the collection is about 2.8%.

SMILES | PP1 counter | AI-2 QS modul | pCIP destab | T cruzi repl | UBC13 inh
CC(C)(C)c1cc(C(=S)N2CCCC2)cc(C(C)(C)C)c1O | · | 26 | 5 | 30 | -4
CC(=O)c1ccc(N2CCC(c3cc(-c4ccc(Cl)cc4Cl)n[nH]3)CC2)c([N+](=O)[O-])c1 | 5 | 22 | -18 | 62* | -18
O=S(=O)(c1ccc(Cl)cc1)N1CCN(C2CCN(Cc3ccccc3)CC2)CC1 | 0 | 16 | -6 | 61* | 4
Cc1sc2ncnc(N3CCC(C(=O)Nc4ccc(Br)cc4Br)CC3)c2c1C | 11 | 4 | · | 15 | -4
Cc1cccc(NC(=S)NNC(=O)c2cccc([N+](=O)[O-])c2)c1 | 7 | 10 | -1 | -11 | -11
COC(=O)NC(=S)Nc1ccc(Oc2ccc(Cl)cc2)c(Cl)c1 | 2 | 9 | 6 | 74* | 4
COc1ccccc1C(c1nnnn1Cc1ccco1)N1CCN(c2cccc(C)c2C)CC1 (stereo unspecified) | 4 | 17 | -18 | 74* | -12
CN(C)C1=NC[C@H](Cc2ccccc2)N1CC1CCCC1 | 1 | · | · | · | 5
COc1cccc(CNC(=O)CN2CCC(c3nc4ccc(C)cc4[nH]3)CC2)c1 | -1 | 13 | -4 | 55* | 2
O=[N+]([O-])c1ccc(Sc2cccc[n+]2[O-])c2nonc12 | · | -129* | -77 | 43 | ·
CN1C(=O)c2ccc(NC(=O)c3ccc(Cl)cc3Cl)cc2C1=O | -1 | 9 | -14 | -10 | 11
CSCCC(NC(=O)c1ccco1)C(=O)NCC(c1ccccc1)N(C)C (stereo unspecified) | -4 | · | · | · | 17
Cc1cccc(-n2cc(CN(C)Cc3nccn3C)c(-c3cccc(F)c3)n2)c1 | 6 | 12 | 3 | 65* | 22
Cc1c(NC(=O)c2nn3c(c2Br)NC(c2ccccc2)CC3C(F)(F)F)c(=O)n(-c2ccccc2)n1C (stereo unspecified) | -1 | 24 | -2 | -10 | -5
S=C(c1cn(CCOc2cccc3ccccc23)c2ccccc12)N1CCCC1 | 24* | 1 | -3 | 40 | 11
O=C(N/N=C/c1ccc(-c2ccc(Br)cc2)o1)c1ccc2c(c1)OCO2 | 16* | 21 | -11 | 74* | -14
CN(C)c1nc(NCc2ccccc2)nc(SCC(=O)Nc2ccc(Cl)c(Cl)c2)n1 | 4 | 14 | -2 | 55* | 6
Cc1ccc(Cl)c(NC(=O)COC(=O)c2cc[n+]([O-])cc2)c1Cl | · | · | · | · | 7
COc1cccc(C=O)c1OC(=O)N1CCOCC1 | 0 | -2 | -13 | 1 | 1
CCC(=O)Nc1ccc(C(=O)COC(=O)Cc2ccsc2)cc1 | 8 | · | · | · | 3
CCOC(=O)c1c(C)[nH]c(C(=O)CSc2ccc(Cl)cc2)c1C | -1 | 9 | 7 | 17 | 8
O=C(C1CCC(CNc2c(N3CCCCC3)c(=O)c2=O)CC1)N1CCCC1 (stereo unspecified) | -3 | -6 | 5 | -6 | -2
Cc1ccc(C2C(C(=O)c3ccco3)=C(O)C(=O)N2c2nnc(C)s2)cc1 (stereo unspecified) | 7 | 20 | -7 | 1 | 2
CCN1CCN(CCCNC(=O)c2ccc(/C=C3/Oc4ccccc4N(Cc4cccc(C)c4)C3=O)cc2)CC1 | 0 | -5 | -6 | 48 | 64*
COCCn1c(=NC(=O)c2cc(-c3cccs3)nc3ccccc23)sc2cc(S(N)(=O)=O)ccc21 | 14 | 26 | -19 | 67* | 19
SMILES | PP1 counter | AI-2 QS modul | pCIP destab | T cruzi repl | UBC13 inh
Clc1ccc(CSc2nnc(-c3c[nH]c4ccccc34)o2)cc1 | 2 | -77* | -2 | 0 | 6
O=C(OCC(O)COc1ccccc1)c1ccc([N+](=O)[O-])cc1 (stereo unspecified) | 1 | -39 | -14 | 16 | 4
Cc1[nH]c(-c2ccccn2)nc(=S)c1Cl | 1 | -88* | -6 | -13 | -6
Cc1ccc(C)c(OCCCCCn2ccnc2)c1 | 1 | 1 | -4 | 72* | 14
COc1cc([N+](=O)[O-])c(N2CCOCC2)c([N+](=O)[O-])c1OC | -8 | 16 | 3 | 75* | 15
Cc1ccc(/C(O)=C2\C(=O)C(=O)N(Cc3cccnc3)C2c2ccccc2[N+](=O)[O-])cc1 (stereo unspecified) | 1 | -2 | -20 | -10 | 3
CN1CCN(C(=O)C2=C[C@H](C(C)(C)C)C[C@H](OCCCCO)O2)CC1 | -6 | 22 | 4 | -16 | -8
CC(=O)Nc1ccc2c(c1)CCc1ccccc1-2 | -3 | 18 | -12 | -3 | -5
CCOc1ccc(S(=O)(=O)/N=C(/Nc2ccc(C(C)=O)cc2)c2ccccc2)cc1 | · | · | · | · | -2
CCCCn1c(-c2ccc(Cl)c(Cl)c2)nc2cc3[nH]c(=O)c(C(C)C)nc3cc21 | 16* | 10 | -4 | 33 | -22
Cc1cc(C)cc(Nc2ccc([N+](=O)[O-])nc2[N+](=O)[O-])c1 | -2 | 18 | -4 | 67* | -17
O=C(CN1C(=O)COc2ccccc21)N(Cc1cccnc1)Cc1ccccc1F | -5 | 40 | -6 | 76* | 0
Cc1ccc(CSc2nc3ccncc3[nH]2)cc1 | -3 | -77* | 0 | 16 | 8
Cc1cccc(NC(=O)Nc2cnccn2)c1 | -4 | 18 | -1 | -12 | -20
COc1ccc(-c2cc(C3CCN(Cc4cccc(C(F)(F)F)c4)CC3)[nH]n2)cc1 | 0 | 23 | -8 | 62* | 26
COc1ccc(N2CCN(CCC(O)c3ccc4ccccc4c3)CC2)cc1 (stereo unspecified) | 2 | 21 | -4 | 26 | 2
O=C(c1ccc(S(=O)(=O)c2cccc(Cl)c2)c([N+](=O)[O-])c1)N1CCN(c2ccccn2)CC1 | -1 | 17 | 1 | 6 | 0
CC(=O)Nc1ccc(Nc2cc(C(C)C)nc3c(-c4ccccc4)c(C)nn23)cc1 | 2 | -4 | -10 | 68* | 21
O=C1C(Cl)=C(Nc2ccc(O)cc2)C(=O)c2ccccc21 | 2 | 16 | -17 | 63* | -231
CC(NC(=O)CSc1nc(C2CC2)n(-c2ccccc2)n1)c1ccco1 (stereo unspecified) | -2 | · | · | · | 4
CNC(=O)C(C)N1c2cccc3cccc(c23)S1(=O)=O (stereo unspecified) | · | 15 | 1 | -9 | 8
Cc1ccc(-n2cc(CN3CCN(Cc4nccn4C)CC3)c(-c3cccc(C)c3)n2)cc1 | 4 | 8 | 11 | 41 | 13
OCC[C@@H]1C[C@H](O)[C@@H](O)[C@@]2(CCCc3ccccc3O2)O1 | 0 | 30 | -27 | 0 | 2
Cc1ccc(S(=O)(=O)N(C(=N)N)c2nc(N(C)C)nc(N(C)C)n2)cc1 | 1 | 40 | -16 | 55* | 4
CCCCCOc1ccc(C(=O)CCC(=O)NC(C)c2ccc(S(N)(=O)=O)cc2)cc1 (stereo unspecified) | · | · | · | · | 4
